Each structure is given as a SMILES string.

This assay relates to Pseudomonas. In words: Minimum inhibitory concentration against Pseudomonas species. In kind it is functional. The procedure, abridged:
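MIC in µg/mL, determined by the 2-fold serial agar dilution method. These readings were excluded from the geometric-mean MIC used for the QSAR analysis.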

Consider `CO/N=C(\C(=O)NC1CN2CC(S(C)(=O)=O)=C(C(=O)O)N2C1=O)c1csc(N)n1` (stereo unspecified), for which the MIC (in general, the smallest concentration in the dilution series that meets the test's criterion for growth inhibition) is greater than 128 mg/L.

Regarding `CO/N=C(\C(=O)N[C@H]1CN2CC(C#N)=C(C(=O)O)N2C1=O)c1csc(N)n1`, the MIC is greater than 128 mg/L.

On to `CO/N=C(\C(=O)N[C@H]1CN2CC(C(=O)OCc3ccccc3)=C(C(=O)O)N2C1=O)c1csc(N)n1`, for which the MIC was greater than 128 mg/L.

As for `CO/N=C(\C(=O)N[C@H]1CN2CC(S(=O)(=O)c3ccccc3)=C(C(=O)O)N2C1=O)c1csc(N)n1`, the MIC was greater than 128 mg/L.

Molecule `CO/N=C(\C(=O)N[C@H]1CN2CC(NC(=O)OC)=C(C(=O)O)N2C1=O)c1csc(N)n1` registered an MIC greater than 128 mg/L.

In turn, `CO/N=C(\C(=O)N[C@H]1CN2CC(S(=O)(=O)N(C)C)=C(C(=O)O)N2C1=O)c1csc(N)n1` had an MIC greater than 128 mg/L.

Turning to `CO/N=C(\C(=O)N[C@H]1CN2CC(C(=O)c3ccccc3)=C(C(=O)O)N2C1=O)c1csc(N)n1`, the MIC is greater than 128 mg/L.

In turn, `CO/N=C(\C(=O)N[C@H]1CN2CC(C(C)=O)=C(C(=O)O)N2C1=O)c1csc(N)n1` displayed an MIC greater than 128 mg/L.

Consider `CO/N=C(\C(=O)N[C@H]1CN2CC=C(C(=O)O)N2C1=O)c1csc(N)n1`, for which the MIC was greater than 128 mg/L.

`CO/N=C(\C(=O)N[C@H]1CN2CC(c3cccs3)=C(C(=O)O)N2C1=O)c1csc(N)n1` had an MIC greater than 128 mg/L.

In turn, `CO/N=C(\C(=O)N[C@H]1CN2CC(C(=O)CF)=C(C(=O)O)N2C1=O)c1csc(N)n1` yielded an MIC greater than 128 mg/L.

The molecule `CO/N=C(\C(=O)N[C@H]1CN2CC(SC)=C(C(=O)O)N2C1=O)c1csc(N)n1` gave an MIC greater than 128 mg/L.

`CCOP(=O)(OCC)C1=C(C(=O)O)N2C(=O)[C@@H](NC(=O)/C(=N\OC)c3csc(N)n3)CN2C1`: the MIC is greater than 128 mg/L.

On to `CO/N=C(\C(=O)N[C@H]1CN2CC(C(=O)O)=C(C(=O)O)N2C1=O)c1csc(N)n1`, for which the MIC was greater than 128 mg/L.

`CO/N=C(\C(=O)N[C@H]1CN2CC(C(F)(F)F)=C(C(=O)O)N2C1=O)c1csc(N)n1` yielded an MIC greater than 128 mg/L.

As to `CO/N=C(\C(=O)N[C@H]1CN2CC(Sc3nnnn3C)=C(C(=O)O)N2C1=O)c1csc(N)n1`, the MIC is greater than 128 mg/L.

`CO/N=C(\C(=O)N[C@H]1CN2CC(C(=O)Nc3ccccc3)=C(C(=O)O)N2C1=O)c1csc(N)n1` yielded an MIC greater than 128 mg/L.

`CO/N=C(\C(=O)N[C@H]1CN2CC(S(=O)(=O)CCNC(C)=O)=C(C(=O)O)N2C1=O)c1csc(N)n1` gave an MIC greater than 128 mg/L.

In turn, `CO/N=C(\C(=O)N[C@H]1CN2CC(c3ccccn3)=C(C(=O)O)N2C1=O)c1csc(N)n1` gave an MIC greater than 128 mg/L.

The molecule `CO/N=C(\C(=O)N[C@H]1CN2CC(P(=O)(OC)OC)=C(C(=O)O)N2C1=O)c1csc(N)n1` came in with an MIC greater than 128 mg/L.

Molecule `CCS(=O)(=O)C1=C(C(=O)O)N2C(=O)[C@@H](NC(=O)/C(=N\OC)c3csc(N)n3)CN2C1` had a minimal inhibitory concentration (MIC) greater than 128 mg/L.

In turn, `CO/N=C(\C(=O)N[C@H]1CN2CC(c3ccccc3)=C(C(=O)O)N2C1=O)c1csc(N)n1` yielded an MIC greater than 128 mg/L.

`CCOC(=O)C1=C(C(=O)O)N2C(=O)[C@@H](NC(=O)/C(=N\OC)c3csc(N)n3)CN2C1`: the MIC is greater than 128 mg/L.

In turn, `CCC(=O)C1=C(C(=O)O)N2C(=O)[C@@H](NC(=O)/C(=N\OC)c3csc(N)n3)CN2C1` yielded a minimal inhibitory concentration (MIC) greater than 128 mg/L.

For `CCCOC(=O)C1=C(C(=O)O)N2C(=O)[C@@H](NC(=O)/C(=N\OC)c3csc(N)n3)CN2C1`, the MIC is greater than 128 mg/L.

The molecule `CO/N=C(\C(=O)N[C@H]1CN2CC(S(=O)(=O)c3c(C)noc3C)=C(C(=O)O)N2C1=O)c1csc(N)n1` gave a minimum inhibitory concentration (MIC) greater than 128 mg/L.

As to `CNC(=O)C1=C(C(=O)O)N2C(=O)[C@@H](NC(=O)/C(=N\OC)c3csc(N)n3)CN2C1`, the MIC was greater than 128 mg/L.

For `CO/N=C(\C(=O)N[C@H]1CN2CC(Sc3nnc(C)s3)=C(C(=O)O)N2C1=O)c1csc(N)n1`, the MIC was greater than 128 mg/L.

In turn, `C=CCO/N=C/C1=C(C(=O)O)N2C(=O)[C@@H](NC(=O)/C(=N\OC)c3csc(N)n3)CN2C1` registered a minimal inhibitory concentration (MIC) greater than 128 mg/L.

`CO/N=C(\C(=O)N[C@H]1CN2CC(/C=N/OC)=C(C(=O)O)N2C1=O)c1csc(N)n1` had an MIC greater than 128 mg/L.

For `CO/N=C(\C(=O)N[C@H]1CN2CC(C(=O)C(F)(F)F)=C(C(=O)O)N2C1=O)c1csc(N)n1`, the minimum inhibitory concentration (MIC) was greater than 128 mg/L.

As to `CO/N=C(\C(=O)N[C@H]1CN2CC(c3ccncc3)=C(C(=O)O)N2C1=O)c1csc(N)n1`, the MIC was greater than 128 mg/L.

`CO/N=C(\C(=O)N[C@H]1CN2CC(C(=O)OC)=C(C(=O)O)N2C1=O)c1csc(N)n1` had an MIC greater than 128 mg/L.

As to `C=CC1=C(C(=O)O)N2C(=O)[C@@H](NC(=O)/C(=N\OC)c3csc(N)n3)CN2C1`, the MIC was greater than 128 mg/L.

`CO/N=C(\C(=O)N[C@H]1CN2CC(/C=N/OCCc3ccccc3)=C(C(=O)O)N2C1=O)c1csc(N)n1` displayed an MIC greater than 128 mg/L.

On to `CO/N=C(\C(=O)N[C@H]1CN2CC(COC(C)=O)=C(C(=O)O)N2C1=O)c1csc(N)n1`, for which the MIC was greater than 128 mg/L.

These data come from ChEMBL document CHEMBL1126691, “Application of the hypersurface iterative projection method to bicyclic pyrazolidinone antibacterial agents” (1993).
